Shown are actives, neighbours in structure and some others; about 4.6% of the full set was active somewhere.
OX1R antag-1: OX1R (HCRTR1) antagonists, primary screen, fluorescence, CHO/OX1R cells, Fluo-8 calcium, orexin A | Orexin/Hypocretin receptor type 1 (Homo sapiens), O43613 | Fluo-8 calcium fluorescence | inhibition, % at 5 µM | 330,000 tested, 0.43% active;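 active means inhibition above its plate's threshold, mean inhibition of all tested compounds on the plate plus 3 SD, cut at about 37% in these data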
GPR7 antagonist: GPR7 receptor antagonists, primary screen, cell-based, fluorescence, single concentration. GPR7-expressing cells, fluorescence antagonist assay. inhibition, % at 4.4 µM. 290,000 tested, 1.1% active. AID 1861, 2009; in the data active means inhibition above about 16%, passing the limit was not always enough;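 further: cells stimulated with the agonist NPW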
Target sequence (P48145 whole entry, looked up): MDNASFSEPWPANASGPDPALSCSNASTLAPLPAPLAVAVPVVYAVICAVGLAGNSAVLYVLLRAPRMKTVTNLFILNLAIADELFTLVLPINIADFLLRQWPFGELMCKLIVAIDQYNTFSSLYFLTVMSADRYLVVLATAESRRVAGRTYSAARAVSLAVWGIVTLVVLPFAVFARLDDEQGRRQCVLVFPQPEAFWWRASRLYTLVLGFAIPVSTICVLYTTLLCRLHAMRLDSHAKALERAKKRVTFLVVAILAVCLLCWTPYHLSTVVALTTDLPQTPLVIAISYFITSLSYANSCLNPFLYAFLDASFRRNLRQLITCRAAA
CHO parental Ca: ATP-evoked calcium signal inhibitors, parental CHO, primary screen, counter-screen for OX1R antagonist project, cell-based, fluorescence, Fluo-8 calcium dye. inhibition, % at 5.6 µM. 330,000 tested, 0.63% active. parental CHO-K1, ATP-induced calcium, Fluo-8 fluorescence;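 active means inhibition above that plate's mean sample inhibition plus 3 SD, cut at about 26% in these data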
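Test system: parental CHO cells; detection: calcium-sensitive Fluo-8 fluorescence; evaluation: percent inhibition of calcium signal; also added: ATP as calcium-mobilizing challenge; repeats: one well per compound; control set: ATP-challenged DMSO wells low, unchallenged DMSO wells high; compound: single nominal dose of 5.6 µM per compound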
TAAR1 agonist: human TAAR1 agonists, primary screen, Fluo-8 calcium fluorescence, CHO RD-HGA16 cells; Trace amine-associated receptor 1 (Homo sapiens), Q96RJ0; vehicle wells 0%, saturating PEA agonist 100%; activation, % at 3 µM; 360,000 tested, 0.99% active;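 active means activation above the mean activation of all test compounds in the run plus 3 SD, cut at about 38% in these data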
Target sequence (Q96RJ0 whole entry, looked up): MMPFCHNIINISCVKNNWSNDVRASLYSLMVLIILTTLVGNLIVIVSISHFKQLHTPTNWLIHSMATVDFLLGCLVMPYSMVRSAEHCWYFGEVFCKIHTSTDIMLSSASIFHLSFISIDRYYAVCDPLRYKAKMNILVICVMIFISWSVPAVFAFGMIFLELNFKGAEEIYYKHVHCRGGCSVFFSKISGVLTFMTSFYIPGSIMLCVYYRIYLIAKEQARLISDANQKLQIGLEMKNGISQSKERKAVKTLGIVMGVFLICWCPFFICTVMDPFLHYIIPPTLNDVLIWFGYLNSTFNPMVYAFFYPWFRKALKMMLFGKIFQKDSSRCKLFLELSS
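Assay system – CHO-derived RD-HGA16 cells with stable Gα16 and human TAAR1 · Compound dosing – one-point dosing at 3 µM (nominal) · Incubation – 17-24 h seeding, 75 min 37 °C dye, 30 min RT · Measured by – kinetic Fluo-8 calcium fluorescence · Control set – DMSO vehicle as 0%, PEA at EC100 as 100% · Repeats – single well for each compound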
OX1R antag-2: antagonists of human orexin 1 receptor (OX1R); Orexin/Hypocretin receptor type 1 (Homo sapiens), O43613; 330,000 tested, 1.8% active; AID 485270, 2010; inhibition, % at 6.6 µM; OX1R-expressing cells, FRET antagonist read-out; in the data active means inhibition mostly above about 38%, no sharp cut-off; inactive means mostly below about 40%
TAAR1 antagonist: human TAAR1 antagonists, primary screen, Fluo-8 calcium fluorescence, CHO RD-HGA16 cells. AID 624466, 2012. antagonist. inhibition, % at 3 µM. 360,000 tested, 1.5% active;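 active means inhibition above a per-plate cutoff, the mean inhibition of test compounds on that plate plus 3 SD, cut at about 49% in these data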
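Test system: CHO RD-HGA16 cells bearing hTAAR1 | Reagent: β-PEA, EC80 | Compound dosing: 3 µM, single point | Schedule: Dye loading 75 min at 37 °C, then 30 min room temperature | Signal: Calcium fluorescence with Fluo-8 | Evaluation: Percent inhibition of PEA-evoked calcium signal, max/basal emission ratio | Control set: DMSO-only wells and EC80 β-PEA-stimulated wells | Repeats: Singlicate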
A number is an active result; i = inactive; nt = no result shown.

SMILES	OX1R antag-1	GPR7 antagonist	CHO parental Ca	TAAR1 agonist	OX1R antag-2	TAAR1 antagonist
COC(=O)c1cc2c(c3c4cc(C)ccc4n(S(=O)(=O)c4ccc(C)cc4)c13)C(=O)N(Cc1ccc(N(C)C)cc1)C2	nt	nt	nt	i	nt	i
COC(=O)CN1C(=S)N(C)C(=O)/C1=C/c1cccs1	i	i	i	i	i	i
COc1ccc(NS(=O)(=O)c2ccc(C)c(C(=O)NCc3ccccc3CN3CCCC3)c2)cc1	nt	nt	nt	i	nt	i
O=C(CN1CCN(c2ccc(F)cc2)CC1)Nc1ccccc1C(=O)NCCc1ccccc1	i	nt	i	i	i	i
COc1cc(/C=C/c2nc3ccccc3c(=O)[nH]2)ccc1O	nt	nt	nt	i	nt	i
Cc1cc(OCCCCCNCCO)cc(C)c1Cl	i	19	i	i	i	i
COc1cccc(-c2cc(C(=O)Nc3ccncc3)c3ccccc3n2)c1	i	i	i	i	i	i
Cc1ccc(S(=O)(=O)N2[C@@H](c3ccccc3F)C(C(=O)O)=CC[C@H]2c2ccc3c(c2)OCO3)cc1	i	nt	i	i	47	i
CCOC(=O)C1CCCN(c2nc3c(C)cccn3c(=O)c2/C=C(\C#N)C(=O)NCc2ccco2)C1 (stereo unspecified)	i	i	i	52.5	i	i
CC(C)C[C@H]1C(=O)N2CCC[C@H]2[C@]2(O)O[C@](NC(=O)C3C=C4c5cccc6[nH]c(Br)c(c56)C[C@H]4N(C)C3)(C(C)C)C(=O)N12 (stereo partly specified)	i	nt	i	i	58	i
CC(C)=CC(=O)NCCc1ccccc1	i	i	i	41.8	i	i
COc1ccc(C(C)C)cc1-c1cccc2nncn12	nt	nt	nt	i	nt	i
Cn1c(=O)c2c(-c3ccccc3)n(-c3ccccc3Br)cc2n(C)c1=O	nt	nt	nt	i	nt	53
N#Cc1ccccc1NC(=O)CN(Cc1ccccc1)Cc1ccccc1	i	i	i	i	i	i
Cc1cccc2c1-c1sc(C(=O)Nc3cccnc3)cc1CO2	i	i	i	i	56	i
O=C(NC1CCCCC1)C1CCCN(S(=O)(=O)c2cccc3cccnc23)C1 (stereo unspecified)	i	i	i	i	i	i
O=C(COc1ccc(Cl)cc1Cl)Nc1ccccc1NS(=O)(=O)c1cccs1	i	i	i	i	52.1	i
Cc1[nH]nc2c1C(c1cccc(C(F)(F)F)c1)NC2=O (stereo unspecified)	nt	nt	nt	i	nt	i
CN(C)S(=O)(=O)c1ccc(Cl)c(NC(=O)COC(=O)c2cc(-c3ccccc3)nc3ccccc23)c1	i	i	i	i	i	52
N#Cc1cc([N+](=O)[O-])ccc1NC(=O)COC(=O)C1CCC(=O)N1 (stereo unspecified)	i	nt	i	i	42	i
O=C(c1cc(COc2cccc(C(F)(F)F)c2)on1)N1CCC(c2ccncc2)CC1	i	i	60	i	i	i
CC(C)(C)n1c(O)c2n(c1=O)Cc1ccccc1N=C2c1ccccc1	nt	nt	nt	i	nt	i
O=C(NC(=S)N1CCCCC1)c1csc([N+](=O)[O-])c1	i	i	i	i	37.2	i
CCc1cc(-c2[nH]ncc2-c2ccc([N+](=O)[O-])cc2)c(O)cc1OC	i	i	60	nt	i	nt
COc1ccc(/C=C2\SC(=O)N(CC(=O)Nc3cccnc3)C2=O)cc1OC	i	i	i	i	i	i
SMILES	OX1R antag-1	GPR7 antagonist	CHO parental Ca	TAAR1 agonist	OX1R antag-2	TAAR1 antagonist
C[C@@H](C(=O)NCc1c(F)cccc1Cl)N1C(=O)N2CCc3c([nH]c4ccccc34)[C@@]2(C)C1=O	i	i	i	i	67	i
Fc1ccccc1NC(=S)NCCc1ccc(Cl)cc1	nt	i	nt	i	nt	i
O=S1(=O)CC(N2CC=CC2)CN1Cc1cn(Cc2cccc(Cl)c2)nn1 (stereo unspecified)	nt	nt	nt	i	nt	i
COc1ccc(CN(C)C(=O)C(Cc2ccccc2)NC(=O)c2ccccc2)cc1F (stereo unspecified)	nt	nt	nt	i	nt	73
S=C(NCCc1ccc(Cl)cc1)Nc1ccc(Cl)cc1Cl	i	i	i	i	i	49
CCc1cccc(C)c1NC(=O)CSc1ncn[nH]1	i	i	29	i	i	i
CN(C)c1ccc(/C=C/CNC[C@H]2O[C@@H](n3ccc(N)nc3=O)[C@H](O)[C@@H]2O)cc1	nt	nt	nt	i	nt	i
O=c1[nH]c2cc3c(cc2cc1CN(CCc1ccccc1)Cc1nnnn1CC1CCCO1)OCO3 (stereo unspecified)	i	i	i	i	i	i
CC(=O)c1ccccc1Oc1nc(CN2CCOCC2)nc2scc(-c3cccs3)c12	i	i	i	i	44.1	i
CC(C)OC(=O)[C@@H](Cc1ccccc1)N[C@H](/C=C/c1ccccc1)[C@@H](O)Cc1ccccc1	nt	nt	nt	i	nt	i
O=C(Nc1nccs1)c1ccc2ccccc2c1	i	i	i	i	i	i
CCc1cccc(NC(=O)COC(=O)C2COc3ccccc3O2)c1 (stereo unspecified)	nt	nt	nt	i	nt	i
O=C(CCN1C(=O)/C(=C\c2ccccc2)SC1=S)NNC(=O)c1cccnc1	i	i	i	i	i	54
CC(C)[C@@H]1Cc2[nH][nH]c(=O)c2[C@H](c2ccc(F)cc2)O1	nt	nt	nt	i	nt	i
O=C(NCc1cccnc1)c1cc(C2CCCCN2S(=O)(=O)c2ccc(F)cc2F)on1 (stereo unspecified)	nt	nt	nt	i	nt	i
COc1ccnc(Oc2ccccc2)c1C(=O)N/C=N/OCc1ccccc1F	i	i	i	i	i	48.7
CC(=O)c1cccc(NC(=O)CN(C)S(=O)(=O)c2cccc3nsnc23)c1	i	i	i	i	44	i
CCCCCCC12Cc3cc(OC)c(OC)cc3C(O1)C1=C(O2)C(C)(C)CCC1=O (stereo unspecified)	nt	nt	nt	i	nt	i
O=C(CCN1C(=O)c2ccccc2C1=O)c1ccccc1	nt	nt	nt	i	nt	i
CCOCCCNc1nc2c(C)cccn2c(=O)c1/C=C1\SC(=S)N(C(C)CC)C1=O (stereo unspecified)	44.6	i	i	i	i	i
CC(C)CNC(=O)C1(C)CCCN1Cc1ccccc1OC(F)F (stereo unspecified)	nt	nt	nt	i	nt	i
CC(NC(=O)COC(=O)c1cn(-c2ccccc2)nc1-c1cccs1)c1ccccc1 (stereo unspecified)	i	i	i	i	64	i
CCC/C(=C1/c2ccccc2C(=O)N1c1ccccc1)c1c(C)noc1C	nt	nt	nt	i	nt	i

From PubChem BioAssay
